In ChEMBL document CHEMBL5543129, “Peptide Inhibitor Targeting the Extraterminal Domain in BRD4 Potently Suppresses Breast Cancer Both In Vitro and In Vivo” (J Med Chem, 2024):
Activity calls are given as the source filed them. The calls are words filed in the database; no cut-off is given here. Square brackets hold non-standard residues; d marks the D form. Peptide text beside a SMILES is read from it. Hyp = O=C(O)[C@@H]1C[C@@H](O)CN1; Ahx = NCCCCCC(=O)O

Legend:
[1] = Toxicity in BALB/c mouse xenografted with human MCF7 cells assessed as change in kidney weight at 12.5 mg/kg, ip administered every 2 days in presence of 50 mg/kg JQ1; assay type: organism-based; details: in vivo, 48 h
[2] = Toxicity in BALB/c mouse xenografted with human MCF7 cells assessed as change in lung morphology at 12.5 mg/kg, ip administered every 2 days in presence of 50 mg/kg JQ1; assay type: organism-based; details: in vivo, 48 h
MCF7 [3] = assay: Inhibition of colony formation in human MCF7 cells at 10 uM incubated for 2 weeks in presence of 5 uM JQ1 by crystal violet staining based assay; assay type: functional, cell-based
Summary of the method: (§1)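 Cells are seeded at 1 × 10^3/well and treated with peptide (10 μM) for 2 weeks, alone or with JQ1 5 μM, iJMJD6 10 μM, ICI 2.5 μM, or tamoxifen 3 μM (tamoxifen-resistant lines). Colonies are stained with crystal violet, dissolved in 10% acetic acid, and read at 590 nm. Three biological repeats.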

MDA-MB-231 [4] = assay: Inhibition of cell migration in human MDA-MB-231 cells at 10 uM incubated for 12 hrs in presence of 5 uM JQ1 by inverted microscopic assay; assay type: functional, cell-based
Summary of the method: (§2)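 Cells are seeded at 5 × 10^5/well and scratched at 80–90% confluence. They are kept in serum-free medium with peptide (10 μM); partner agents are JQ1 5 μM, iJMJD6 10 μM, or ICI 2.5 μM. Wound area is imaged by inverted microscope at 0 and 12 or 24 h. Wound closure % = (A0−A1)/A0 × 100. Three biological repeats.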

[5] = Toxicity in BALB/c mouse xenografted with human MCF7 cells assessed as change in spleen morphology at 12.5 mg/kg, ip administered every 2 days in presence of 50 mg/kg JQ1; assay type: organism-based; details: in vivo, 48 h
Mus musculus = assay: Downregulation of c-Myc mRNA expression in BALB/c mouse tumor xenografted with human MCF7 cells at 25 mg/kg, ip administered every 2 days by RT-qPCR analysis; assay type: functional, organism-based
Summary of the method: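 Female BALB/c nude mice (4–6 weeks) implanted subcutaneously with 5 × 10^6 cells in PBS. For MCF7 grafts, estrogen (E2, 10–2 M) is brushed on every 2 days. Treatment starts at ~50 mm3 after randomization, with peptide in normal saline ip every 2 days. Tumour mRNA is measured by RT-qPCR.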

MDA-MB-231 [6] = assay: Antiproliferative activity against human MDA-MB-231 cells at 10 uM incubated for 1 week in presence of 5 uM JQ1 by CellTiter 96 Aqueous One Solution based assay; assay type: functional, cell-based; details: time 1.0 weeks
Summary of the method: (§3)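 Cells seeded at 2 × 10^3/well and treated with peptide (10 μM) alone or combined with JQ1 (5 μM), iJMJD6 (10 μM) or ICI (2.5 μM), as the line states. Viability read by MTS reagent, 1 h at 37 °C, A490. Three biological repeats.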

[7] = Toxicity in BALB/c mouse xenografted with human […] cells assessed as change body weight at 12.5 mg/kg, ip administered every 2 days in presence of 50 mg/kg JQ1; assay type: organism-based; details: in vivo, 48 h
Summary of the method: (§4)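 Female BALB/c nude mice (4–6 weeks) carried sc MDA-MB-231 xenografts (5 × 10^6 cells) and were randomized at about 50 mm3. Peptide (12.5 mg/kg ip in saline) and JQ1 (50 mg/kg ip, DMSO/10% HPBCD 1:10) were given every 2 days, alone or combined. Body weight was recorded, and heart, liver, spleen, lung and kidney morphology and weight were assessed.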

[8] = Downregulation of CCND1 protein expression in human MDA-MB-231 cells assessed as fold change in remaining CCND1 level at 10 uM incubated for 24 hrs by immunoblotting analysis (reference value: 1); assay type: functional
Summary of the method: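 Cells treated with peptide (10 μM) for 24 h. Lysates in Tris/NaCl/EDTA/1% Triton X-100, run on 10% SDS-PAGE and immunoblotted with ECL detection. β-actin as loading control. Three repeats, quantified against untreated cells.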

[9] = Toxicity in BALB/c mouse xenografted with human MDA-MB-231 cells assessed as change in lung weight at 12.5 mg/kg, ip administered every 2 days in presence of 50 mg/kg JQ1; assay type: organism-based; details: in vivo, 48 h; summary of the method: as §4
MCF7 [10] = assay: Inhibition of cell migration in human MCF7 cells at 10 uM incubated for 24 hrs by inverted microscopic assay; assay type: functional, cell-based; summary of the method: as §2
MCF7 [11] = assay: Antitumor activity against human MCF7 cells xenografted in BALB/c nude mouse assessed as reduction in tumor growth at 25 mg/kg, ip administered every 2 days; assay type: functional, organism-based
Summary of the method: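 Female BALB/c nude mice, 4–6 wk, given 5 × 10^6 cells in PBS subcutaneously; MCF7 mice also had E2 (10^-2 M) brushed on the neck every 2 days. Randomised at ~50 mm3. Peptide in 0.9% saline, 25 mg/kg ip every 2 days. Caliper volume (1/2 × L × W²) every 2 days.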

MDA-MB-231 [12] = assay: Inhibition of colony formation in human MDA-MB-231 cells at 10 uM incubated for 2 weeks in presence of JMJD6 inhibitor by crystal violet staining based assay; assay type: functional, cell-based; summary of the method: as §1
MDA-MB-231 [13] = assay: Downregulation of c-Myc gene expression in human MDA-MB-231 cells at 10 uM incubated for 6 hrs by RT-qPCR analysis; assay type: functional, cell-based
Summary of the method: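 Cells treated with peptide (10 μM) for 6 h; c-Myc, N-myc and CCND1 mRNA measured by RT-qPCR. Three biological repeats.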

[14] = Toxicity in BALB/c mouse xenografted with human MCF7 cells assessed as change in heart at 12.5 mg/kg, ip administered every 2 days in presence of 12.5 mg/kg JMJD6 inhibitor; assay type: organism-based; details: in vivo, 48 h
Summary of the method: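 Female BALB/c nude mice carried MCF7 xenografts (5 × 10^6 cells sc, E2 10–2 M brushed every 2 days) and were randomized at about 50 mm3. Peptide was given at 12.5 mg/kg ip every 2 days, and iJMJD6 (DMSO/PBS 1:20) at 12.5 mg/kg ip every other day, alone or combined. Body and organ weights were recorded.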

[15] = Toxicity in BALB/c mouse xenografted with human MCF7 cells assessed as change in lung weight at 12.5 mg/kg, ip administered every 2 days in presence of 50 mg/kg JQ1; assay type: organism-based; details: in vivo, 48 h
[16] = Toxicity in BALB/c mouse xenografted with human MCF7 cells assessed as change in body weight at 2.5 mg/kg, ip administered every 2 days in presence of 12.5 mg/kg fulvestrant; assay type: organism-based; details: in vivo, 48 h
MCF7 [17] = assay: Antiproliferative activity against human MCF7 cells at 10 uM incubated for 1 week in presence of JMJD6 inhibitor by CellTiter 96 Aqueous One Solution based assay; assay type: functional, cell-based; details: time 1.0 weeks; summary of the method: as §3
[18] = Downregulation of JMJD6 protein expression in BALB/c mouse tumor xenografted with human MCF7 cells assessed as fold change in remaining JMJD6 level at 25 mg/kg, ip administered every 2 days by immunoblotting analysis; assay type: functional
Summary of the method: (§5)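 Tumours taken from xenograft mice dosed with peptide at 25 mg/kg ip every 2 days. […] Three repeats.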

[19] = Downregulation of N-myc protein expression in BALB/c mouse tumor xenografted with human MDA-MB-231 cells assessed as fold change in remaining N-myc level at 25 mg/kg, ip administered every 2 days by immunoblotting analysis; assay type: functional; summary of the method: as §5

Compound	Activity [1]	Activity [2]	inhibition (MCF7 [3])	inhibition (MDA-MB-231 [4])	Activity [5]	Activity (Mus musculus)	Activity (MDA-MB-231 [6])	Activity [7]	fold change (FC) [8]	Activity [9]	inhibition (MCF7 [10])	Activity (MCF7 [11])	inhibition (MDA-MB-231 [12])	Activity (MDA-MB-231 [13])	Activity [14]	Activity [15]	Activity [16]	Activity (MCF7 [17])	fold change (FC) [18]	fold change (FC) [19]
H-YGRKKRRQRRRRNQKFKCGE-OH	Non-Toxic	Non-Toxic	Active	Active	Non-Toxic	Active	Active	Non-Toxic	0.67	Non-Toxic	Active	Active	Active	Active	Non-Toxic	Non-Toxic	Non-Toxic	Active	0.71	0.38
CC[C@H](C)[C@H](NC(=O)[C@H](Cc1ccc(O)cc1)NC(=O)[C@@H]1C[C@@H](O)CN1C(=O)[C@H](C)NC(=O)[C@@H](NC(=O)CCCCCNC(=O)[C@H](CCC(=O)O)NC(=O)CNC(=O)[C@H](CS)NC(=O)[C@H](CCCCN)NC(=O)[C@H](Cc1ccccc1)NC(=O)[C@H](CCCCN)NC(=O)[C@H](CCC(N)=O)NC(=O)[C@H](CC(N)=O)NC(=O)[C@H](CCCNC(=N)N)NC(=O)[C@H](CCCNC(=N)N)NC(=O)[C@H](CCCNC(=N)N)NC(=O)[C@H](CCCNC(=N)N)NC(=O)[C@H](CCC(N)=O)NC(=O)[C@H](CCCNC(=N)N)NC(=O)[C@H](CCCNC(=N)N)NC(=O)[C@H](CCCCN)NC(=O)[C@H](CCCCN)NC(=O)[C@H](CCCNC(=N)N)NC(=O)CNC(=O)[C@@H](N)Cc1ccc(O)cc1)[C@@H](C)CC)C(=O)O (H-YGRKKRRQRRRRNQKFKCGE[Ahx]IA[Hyp]YI-OH)	Non-Toxic	Non-Toxic	Active	Active	Non-Toxic	Active	Active	Non-Toxic	0.62	Non-Toxic	Active	Active	Active	Active	Non-Toxic	Non-Toxic	Non-Toxic	Active	0.4	0.13
